Source: ChEMBL document CHEMBL1649496, “Piperaquine pharmacodynamics and parasite viability in a murine malaria model” (Antimicrob Agents Chemother, 2009)

Key:
[1] = system: Plasmodium berghei; test: Antiplasmodial activity against Plasmodium berghei ANKA infected in Swiss mouse assessed as parasitemia at 90 mg/kg, ip measured on day 13 postinfection; type: functional; conditions: route intraperitoneal
Outline: (§1)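 Male Swiss mice (5–6 weeks) infected i.p. with 10^7 P. berghei ANKA-parasitized erythrocytes taken from passage BALB/c mice and diluted in citrate-phosphate-dextrose. At 64 h (3–5% parasitemia confirmed by thin film), piperaquine phosphate was given once i.p. at 90 mg/kg in 50% glycerol/30% isotonic phosphate buffer pH 7.1/20% polysorbate 80. Parasitemia was read from May-Grunwald Giemsa tail-blood smears (mean ± SD) and tracked from dosing (day 0).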

[2] = Plasma concentration in Swiss mouse infected with Plasmodium berghei ANKA at 90 mg/kg, ip after 40 days; type: ADME, organism-based; set-up: dose 90 mg/kg, route intraperitoneal
Outline: (§2)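 Infected Swiss mice (n = 4) were dosed with 90 mg/kg piperaquine phosphate i.p. at day 0. Plasma was taken by cardiac puncture, centrifuged at 3,000 x g for 5 min and stored at –80°C. Drug was measured by a validated HPLC assay (LOQ 1.6 µg/liter, LOD 0.7 µg/liter, CV <12%). Values are mean ± SD.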

[3] = system: Plasmodium berghei; test: Antiplasmodial activity against Plasmodium berghei ANKA infected in Swiss mouse assessed as median survival time at 90 mg/kg, ip administered 5 days after infection; type: functional; conditions: route intraperitoneal
Outline: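 Naive male Swiss mice (5 weeks, n = 5 per donor) inoculated i.p. with 200 µl of a 1:5 dilution of saline-washed, buffy-coat-depleted red cells from PQP-treated infected donor mice (<105 parasites). Five days later three mice per cohort received single i.p. 90 mg/kg PQP in glycerol/phosphate buffer pH 7.1/polysorbate 80; two left untreated. Parasitemia by Giemsa thin films twice daily; median survival recorded.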

[4] = Plasma concentration in Swiss mouse infected with Plasmodium berghei ANKA at 90 mg/kg, ip after 25 days; type: ADME, organism-based; set-up: dose 90 mg/kg, route intraperitoneal; outline: as §2
[5] = system: Plasmodium berghei; test: Antiplasmodial activity against Plasmodium berghei ANKA infected in Swiss mouse assessed as parasitemia at 90 mg/kg, ip measured on day 60 postinfection; type: functional; conditions: route intraperitoneal; outline: as §1
[6] = system: Plasmodium berghei; test: Antiplasmodial activity against Plasmodium berghei ANKA infected in Swiss mouse assessed as parasitemia at 90 mg/kg, ip measured on day 90 postinfection; type: functional; conditions: route intraperitoneal; outline: as §1
[7] = system: Plasmodium berghei; test: Antiplasmodial activity against Plasmodium berghei ANKA infected in Swiss mouse assessed as parasitemia at 90 mg/kg, ip measured on day 40 postinfection; type: functional; conditions: route intraperitoneal; outline: as §1
[8] = system: Plasmodium berghei; test: Antiplasmodial activity against Plasmodium berghei ANKA infected in Swiss mouse assessed as parasitemia at 90 mg/kg, ip administered 5 days after infection measured up to 25 days; type: functional; conditions: route intraperitoneal
Outline: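 Donor blood from previously infected, treated mice was taken by cardiac puncture and the red cells washed three times in 0.9% NaCl. A 1:5 dilution (<10^5 parasites) was given i.p. to naive male mice (5 weeks; n = 5 per donor). Five days later, three mice per group received a single 90 mg/kg i.p. dose of piperaquine phosphate and two stayed untreated. Giemsa smears were read twice daily.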

[9] = system: Plasmodium berghei; test: Antiplasmodial activity against Plasmodium berghei ANKA infected in Swiss mouse assessed as assessed as time required for parasite recrudescence at 90 mg/kg, ip; type: functional; conditions: route intraperitoneal
[10] = system: Plasmodium berghei; test: Antiplasmodial activity against Plasmodium berghei ANKA infected in Swiss mouse assessed as parasitemia at 90 mg/kg, ip measured on day 25 postinfection; type: functional; conditions: route intraperitoneal; outline: as §1
[11] = Plasma concentration in Swiss mouse infected with Plasmodium berghei ANKA at 90 mg/kg, ip after 60 days; type: ADME, organism-based; set-up: dose 90 mg/kg, route intraperitoneal; outline: as §2

Clc1ccc2c(N3CCN(CCCN4CCN(c5ccnc6cc(Cl)ccc56)CC4)CC3)ccnc2c1.O=P(O)(O)O [PIPERAQUINE PHOSPHATE]
Activity [1]: 1.32% | concentration at 960 h [2]: 11 ng/mL | MST [3]: 19 days | concentration at 600 h [4]: 15 ng/mL | Activity [5]: 0.3% | Activity [6]: 0.9% | Activity [7]: 0.1% | Activity [8]: 10% | Time [9]: 7 days | Activity [10]: <0.015% | concentration at 1440 h [11]: 2 ng/mL
